Measured values published in ChEMBL document CHEMBL3632499, “Synthesis and Antiproliferative Activity Evaluation of the Disulfide-Containing Cyclic Peptide Thiochondrilline C and Derivatives” (J Nat Prod, 2015).
Values after ≈ are worked out from the molar mass of the structure shown.

Columns and labels:
HCT-15 = experiment: Antiproliferative activity against human HCT15 cells; format: functional
Method in brief: (§1)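 Profiled in the National Cancer Institute 60 cancer cell line screen. Reported GI50 is the concentration giving 50% growth inhibition, TGI the concentration giving total growth inhibition, and LC50 the concentration giving 50% net cell killing. Values are averages ± SEM from two independent determinations.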

UACC-62 = experiment: Antiproliferative activity against human UACC62 cells; format: functional
Method in brief: (§2)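 Run in the National Cancer Institute 60 cancer cell line panel. Read-outs: GI50, the concentration causing 50% growth inhibition; TGI, the concentration causing total growth inhibition; LC50, the concentration causing 50% net cell killing. Values are averages ± SEM from two independent determinations.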

NCI-H460 = experiment: Antiproliferative activity against human NCI-H460 cells; format: functional; method in brief: as §1
UO-31 = experiment: Antiproliferative activity against human UO31 cells; format: functional; method in brief: as §2
[1] = Antiproliferative activity against human BT549 cells; format: functional; method in brief: as §1
SNB-19 = experiment: Antiproliferative activity against human SNB19 cells; format: functional; method in brief: as §2
[2] = Antiproliferative activity against human EKVX cells; format: functional; method in brief: as §1
HL-60(TB) = experiment: Antiproliferative activity against human HL-60(TB) cells; format: functional
Method in brief: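 Tested in the NCI 60 human cancer cell line panel. GI50 is the concentration giving 50% growth inhibition; TGI (total growth inhibition) and LC50 (50% net cell killing) were also derived. Values are the mean ± SEM of two independent determinations.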

KM12 = experiment: Antiproliferative activity against human KM12 cells; format: functional; method in brief: as §1
SK-OV-3 = experiment: Antiproliferative activity against human SKOV3 cells; format: functional; method in brief: as §1
[3] = Antiproliferative activity against human NCI-ADR-RES cells; format: functional; method in brief: as §1
NCI-H322M = experiment: Antiproliferative activity against human NCI-H322M cells; format: functional; method in brief: as §1
SNB-75 = experiment: Antiproliferative activity against human SNB75 cells; format: functional; method in brief: as §2
MCF7 = experiment: Antiproliferative activity against human MCF7 cells; format: functional; method in brief: as §1
[4] = Aqueous solubility of the compound; format: physicochemical; settings: buffer
[5] = Apparent permeability of the compound from apical to basolateral side in human Caco2 cells; format: ADME, cell-based; settings: Caco-2
[6] = Antiproliferative activity against human COLO205 cells; format: functional; method in brief: as §1
IGROV-1 = experiment: Antiproliferative activity against human IGROV1 cells; format: functional; method in brief: as §1
[7] = Half life in mouse plasma; format: ADME, cell-free
HOP-62 = experiment: Antiproliferative activity against human HOP62 cells; format: functional; method in brief: as §1
[8] = Half life in mouse liver microsomes; format: ADME
MDA-MB-468 = experiment: Antiproliferative activity against human MDA-MB-468 cells; format: functional; method in brief: as §1
SK-MEL-5 = experiment: Antiproliferative activity against human SK-MEL-5 cells; format: functional; method in brief: as §1
CCRF-CEM = experiment: Antiproliferative activity against human CCRF-CEM cells; format: functional; method in brief: as §1
[9] = Antiproliferative activity against human SF295 cells; format: functional; method in brief: as §1
SF-268 = experiment: Antiproliferative activity against human SF268 cells; format: functional; method in brief: as §1
SR = experiment: Antiproliferative activity against human SR cells; format: functional; method in brief: as §2
PC-3 = experiment: Antiproliferative activity against human PC3 cells; format: functional; method in brief: as §1
SW-620 = experiment: Antiproliferative activity against human SW620 cells; format: functional; method in brief: as §2
OVCAR-8 = experiment: Antiproliferative activity against human OVCAR8 cells; format: functional; method in brief: as §1
Malme-3M = experiment: Antiproliferative activity against human MALME-3M cells; format: functional; method in brief: as §1
UACC-257 = experiment: Antiproliferative activity against human UACC257 cells; format: functional; method in brief: as §2
[10] = Antiproliferative activity against human RPMI8226 cells; format: functional; method in brief: as §1
[11] = Antiproliferative activity against human LOXIMVI cells; format: functional; settings: LOX IMVI; method in brief: as §1
[12] = read-out: LC50 (the source's name)

C[C@H](NC(=O)[C@@H]1CSSC[C@@H](NC(=O)c2nc3ccccc3cc2O)C(=O)NCC(=O)N1C)c1ccccc1 gave a TGI (HCT-15) of 9.7 µM, a CC50 (HCT-15; [12]) of 25.9 µM and a GI50 (UACC-62) of 5.7 µM. For the same compound, the TGI (UACC-62) was 13.3 µM, the CC50 (UACC-62; [12]) was 30.2 µM and the GI50 (NCI-H460) was 1.3 µM. The TGI (NCI-H460) was 8 µM, the CC50 (NCI-H460; [12]) was 30.5 µM and the GI50 (UO-31) was 5.8 µM. For the same compound, the TGI (UO-31) was 13.3 µM, the CC50 (UO-31; [12]) was 30.8 µM and the GI50 ([1]; BT-549) was 6.9 µM. For the same compound, the TGI ([1]; BT-549) was 16.1 µM, the CC50 ([1]; BT-549, read-out: LC50 (the source's name)) was 37.6 µM and the GI50 (SNB-19) was 7.3 µM. The TGI (SNB-19) was 19.5 µM, the CC50 (SNB-19; [12]) was > 50 µM and the GI50 [2] was 3.8 µM. It also gave a TGI [2] of 11.8 µM, a CC50 [2, 12] of 31.4 µM and a GI50 (HL-60(TB)) of 1.2 µM. The TGI (HL-60(TB)) was 5.1 µM, the CC50 (HL-60(TB); [12]) was 38.8 µM and the GI50 (KM12) was 0.6 µM. The TGI (KM12) was 8.6 µM, the CC50 (KM12; [12]) was 28.3 µM and the GI50 (SK-OV-3) was 5.8 µM. For the same compound, the TGI (SK-OV-3) was 21.3 µM, the CC50 (SK-OV-3; [12]) was > 50 µM and the GI50 [3] was 11 µM. The TGI [3] was > 50 µM, the CC50 [3, 12] was > 50 µM and the GI50 (NCI-H322M) was 7.1 µM. The TGI (NCI-H322M) was 20.1 µM, the CC50 (NCI-H322M; [12]) was > 50 µM and the GI50 (SNB-75) was 7.7 µM. The TGI (SNB-75) was > 50 µM, the CC50 (SNB-75; [12]) was > 50 µM and the GI50 (MCF7) was 0.9 µM. The TGI (MCF7) was 2.6 µM, the CC50 (MCF7; [12]) was 16.1 µM and the solubility [4] was 4.5 µg/mL (≈ 7.93 µM). For the same compound, the Papp A→B [5] was 0.011 ×10⁻⁶ cm/s, the GI50 ([6]; COLO 205) was 1 µM and the TGI ([6]; COLO 205) was 2.3 µM. It also gave a CC50 ([6]; COLO 205, read-out: LC50 (the source's name)) of 7.2 µM, a GI50 (IGROV-1) of 4 µM and a TGI (IGROV-1) of 12.9 µM. The CC50 (IGROV-1; [12]) was 37.6 µM, the half-life [7] was 4.9 h and the GI50 (HOP-62) was 12.2 µM. It also gave a TGI (HOP-62) of 21 µM, a CC50 (HOP-62; [12]) of 36.8 µM and a half-life [8] of 0.45 h. The GI50 (MDA-MB-468) was 6 µM, the TGI (MDA-MB-468) was 13.3 µM and the CC50 (MDA-MB-468; [12]) was 29.8 µM. It also gave a GI50 (SK-MEL-5) of 0.6 µM, a TGI (SK-MEL-5) of 3.8 µM and a CC50 (SK-MEL-5; [12]) of 15.6 µM. For the same compound, the GI50 (CCRF-CEM) was 1.9 µM, the TGI (CCRF-CEM) was 10.5 µM and the CC50 (CCRF-CEM; [12]) was > 50 µM. It also gave a GI50 ([9]; SF-295) of 7.4 µM, a TGI ([9]; SF-295) of 16.3 µM and a CC50 ([9]; SF-295, read-out: LC50 (the source's name)) of 35.8 µM. The GI50 (SF-268) was 0.4 µM, the TGI (SF-268) was 11.1 µM and the CC50 (SF-268; [12]) was 35.6 µM. The GI50 (SR) was 0.2 µM, the TGI (SR) was 1.2 µM and the CC50 (SR; [12]) was > 50 µM. The GI50 (PC-3) was 6.1 µM, the TGI (PC-3) was 13.5 µM and the CC50 (PC-3; [12]) was 30.3 µM. It also gave a GI50 (SW-620) of 1.9 µM, a TGI (SW-620) of 6.3 µM and a CC50 (SW-620; [12]) of 33.2 µM. The GI50 (OVCAR-8) was 5.2 µM, the TGI (OVCAR-8) was 17.8 µM and the CC50 (OVCAR-8; [12]) was > 50 µM. For the same compound, the GI50 (Malme-3M) was 6.1 µM, the TGI (Malme-3M) was 14 µM and the CC50 (Malme-3M; [12]) was 32.3 µM. The GI50 (UACC-257) was 8.3 µM, the TGI (UACC-257) was 27.8 µM and the CC50 (UACC-257; [12]) was > 50 µM. The GI50 ([10]; RPMI-8226) was 5.7 µM, the TGI ([10]; RPMI-8226) was 21.6 µM and the CC50 ([10]; RPMI-8226, read-out: LC50 (the source's name)) was > 50 µM. It also gave a GI50 [11] of 0.7 µM, a TGI [11] of 1.5 µM and a CC50 [11, 12] of 3.6 µM.
